High-throughput results as filed in PubChem.
The entries come from a sample that favours hits as a whole.
RORa inhibitor: RORA (human) inhibition | CHO-K1 Gal4-RORA LBD luciferase reporter, luminescence | inhibition, % at 10 µM | 0.43% of 65,000 active | P35398 | AID 561;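 active = inhibition above the mean of all tested compounds plus 3 SD, cut at about 52% in these data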
Target sequence (P35398 whole entry, looked up, the tested form may be a part): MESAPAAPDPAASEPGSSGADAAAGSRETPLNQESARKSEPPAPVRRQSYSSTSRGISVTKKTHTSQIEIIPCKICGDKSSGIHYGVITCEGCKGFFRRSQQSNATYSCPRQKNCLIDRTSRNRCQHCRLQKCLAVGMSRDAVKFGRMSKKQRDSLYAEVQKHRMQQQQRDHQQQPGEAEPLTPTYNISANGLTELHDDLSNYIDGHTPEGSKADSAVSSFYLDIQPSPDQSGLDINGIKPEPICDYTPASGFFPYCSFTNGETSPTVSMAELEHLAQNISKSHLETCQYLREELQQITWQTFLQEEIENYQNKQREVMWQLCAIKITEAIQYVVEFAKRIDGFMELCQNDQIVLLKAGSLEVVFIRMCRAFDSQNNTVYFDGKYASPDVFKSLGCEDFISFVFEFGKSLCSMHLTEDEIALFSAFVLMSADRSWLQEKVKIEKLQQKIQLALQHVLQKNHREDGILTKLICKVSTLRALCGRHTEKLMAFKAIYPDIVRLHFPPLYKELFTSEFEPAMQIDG
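Test system: CHO-K1 cells with Gal4-hRORA LBD fusion and pG5-luc reporter / Compound: single concentration per compound, 10 µM final / Schedule: 20 h compound treatment, 37 °C / Signal: luminescence from basal luciferase reporter expression / Read-out: % inhibition / Control set: mock-transfected cells as 100%, +RORA DMSO cells as 0% / Replicates: tested once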
Hits are given with their value; - = inactive.

SMILES	RORa inhibitor
CCc1ccc(-c2nc(CN3CCCC(C(=O)NCCc4ccc(OC)c(OC)c4)C3)c(C)o2)cc1 (configuration not stated)	-
CCCCC(=O)NC(Nc1ccc(C)cn1)(C(=O)OCC)C(F)(F)F (configuration not stated)	-
CC(=O)N1CCc2cc(C(=O)CN3CCN(C(=O)c4ccco4)CC3)ccc21	-
CCCCn1c(SCC(=O)N2CCN(c3ccccc3)CC2)nc2ccsc2c1=O	-
CC(=O)OCCN(CCOC(C)=O)c1c(C)[nH]c(=O)[nH]c1=O	-
CCCc1ccc(-c2ccc(F)c(N)c2)nc1	69
Cc1oc(-c2ccccc2F)nc1CN1CCC(C(=O)NCc2cccs2)CC1	-
COc1ccc(-c2nnc(SCC(=O)Nc3ncc(C)s3)n2-c2ccccc2)cc1OC	-
O=C(Nc1ccc2c(c1)OCO2)c1cccc(F)c1	-
Cc1cc(NC(=O)COc2cccc3cccnc23)no1	-
Brc1cccc(-c2nnc(-c3ccccc3)o2)c1	-
N#C/C(=C/c1ccc(N2CCCCCC2)o1)c1ccc(F)cc1	62
C=CCNC(=O)c1ccccc1NC(=O)c1ccccc1	-
O=C(Cn1ccc2ccccc2c1=O)N1CCN(Cc2ccc3c(c2)OCO3)CC1	-
Cc1cccc(-n2ncc3c(N4CCOCC4)ncnc32)c1	67
CC(C)C(=O)N1CCN(C2=NS(=O)(=O)c3ccccc32)CC1	-
CN(C)c1ccc(NC(=O)c2ccc(COc3cccc(Cl)c3)o2)cc1	-
Cn1c(-c2ccc3c(c2)OCO3)cnc1NC(=O)CCC(=O)NCCc1ccccc1	-
Cc1ccc(-c2nc(CS(=O)CC(=O)NCc3ccccc3)c(C)o2)cc1 (configuration not stated)	-
COc1ccc(CNC(=O)CS(=O)Cc2nc(-c3ccc(C)cc3)oc2C)cc1 (configuration not stated)	-
O=C(CN1CCC(n2nnc3ccccc32)CC1)NCc1cccs1	-
Cc1cccc2cc3c(nc12)SC(=NCC1CCCO1)N(Cc1ccco1)C3 (configuration not stated)	55
CNC(=O)NC(=O)COC(=O)CCCOc1ccc(OC)cc1	-
CS(=O)(=O)N(CC(=O)O)c1cc(Cl)cc(Cl)c1	-
COC(=O)c1cc(-c2ccccc2)n(CC(=O)O)c1C	-
SMILES	RORa inhibitor
O=C(NCc1ccc(F)cc1)c1cc2n(n1)C(C(F)(F)F)CC(C1CC1)N2 (configuration not stated)	-
O=C(NC1CCCC1)C1C2C=CC(C2)C1C(=O)N1CCOCC1 (configuration not stated)	-
CCOC(=O)C1CCN(c2ncnc3c2cnn3-c2ccc(Cl)cc2)CC1	66
Cc1ccc2c(c1)N(CC(=O)NCCc1c[nH]c3ccccc13)C(=O)CO2	-
FC(F)(F)C1CC(c2cccs2)Nc2ncnn21 (configuration not stated)	-
c1ccc(N2CCN(c3ccccc3)C2c2cccs2)cc1	-
Oc1c(CN2CCCCC2)cc(COCc2ccccc2)c2cccnc12	53
COc1cc(OC)cc(-c2nnc(SCC(=O)N(Cc3ccccc3)C(C)(C)C)o2)c1	-
COc1ccc(CCNc2nnc(Sc3nnnn3-c3ccccc3)s2)cc1OC	69
Cc1cccc(NC(=O)CSc2nnc(-c3ccc(S(=O)(=O)N4CCOCC4)cc3)n2C)c1	-
COc1ccc(-n2ncc3c(N4CCCCC4)ncnc32)cc1	87
CC1(C)CC(=O)c2cnc(NC(=O)C3CCCC3)nc2C1	-
CC(=O)Cc1nsc(Nc2ccc3c(c2)OCCO3)n1	-
CCCOc1ccc(N2CC(C(=O)Nc3ncccc3C)CC2=O)cc1 (configuration not stated)	-
COc1ccc2c(c1)sc1nc(-c3ccccc3)cn12	92
c1ccc(CN2CCN(c3ncnc4c3[nH]c3ccccc34)CC2)cc1	67
CCC(=O)Nc1c(OC(=O)CC)ccc2c(C)cc(=O)oc12	-
COC(=O)c1cccc(OC(N)=O)c1	-
Cc1oc2cc3c(C(=O)OCCN(C)C)c(C)oc3cc2c1C(=O)OCCN(C)C	82
CCCCCCOc1ccc(OCC(O)CN2C(=O)NC(C)(C)C2=O)cc1 (configuration not stated)	-
CC1CN(c2ncnc3c2cnn3-c2ccc(Cl)cc2)CC(C)O1 (configuration not stated)	-
c1ccc(Nc2cc(Nc3ccccc3)[nH]n2)cc1	-
O=S(=O)(c1ccc(S(=O)(=O)N2CCCC2)cc1)N1CCCCCC1	-
Clc1ccc(-c2nn3c(Cn4cnc5ccccc54)nnc3s2)c(Cl)c1	-
O=C(CN(Cc1ccco1)S(=O)(=O)c1cccs1)Nc1ccccc1C(F)(F)F	-
SMILES	RORa inhibitor
Cc1cc(Nc2ccc(C)c(C)c2)n2nc(C)nc2n1	-
CSC1=NC(NCCCO)c2c(sc3c2CC(C)(C)OC3)N1 (configuration not stated)	-
COc1ccc(/C(O)=C2/C(=O)C(=O)N(CCN(C)C)C2c2ccc(F)cc2)cc1Cl (configuration not stated)	-
CCOc1ccc(-c2nnc(SCC(=O)N3CCN(c4ccccc4)CC3)o2)cc1	-
Nc1cccc(-c2nc3ccc(N)cc3s2)c1	57
CC1CCc2c(sc(NC(=O)c3noc4c3CCCC4)c2C(N)=O)C1 (configuration not stated)	-
CCOC(=O)C1=C(C)Nc2nc(SCC)[nH]c(=O)c2C1c1ccncc1 (configuration not stated)	-
Cc1ccccc1NC(=O)N1CCCC(c2nc(-c3ccc(C(C)C)cc3)no2)C1 (configuration not stated)	54
CN(CC(=O)NCc1ccco1)S(=O)(=O)c1ccc2c(c1)n(C)c(=O)c(=O)n2C	-
COc1ccc(S(=O)(=O)N(CC(=O)Nc2cc(C)on2)Cc2ccccc2)cc1	-
CCN(C(=O)COc1ccccc1)c1nnc(-c2cccnc2)s1	-
COc1ccccc1N1CCN(c2cc(=O)n(-c3ccccc3Cl)c(=O)[nH]2)CC1	-
O=C(Nc1ccc(N2CCOCC2)cc1)c1cnsn1	69
CC(=O)c1c(N2CCN(Cc3ccc4c(c3)OCO4)CC2)nc(=S)n(-c2ccccc2)c1C	-
CCCCOc1ccccc1NC(=O)CSc1nnnn1C(C)(C)C	-
O=C(O)CCSc1nc2ccccc2s1	54
COc1ccc(N2CCN(C(=O)CSc3nnc(CNc4ccccc4)o3)CC2)cc1	-
Clc1ccc(-n2ncc3c(N4CCCCCC4)ncnc32)cc1	68
Cc1nnc(SCC(=O)N2CCc3ccccc32)s1	-
O=C1CCC/C1=c1\s/c(=C\c2cccnc2)c(=O)n1-c1ccccc1	-
c1ccc(-c2noc(-c3cccc4ccccc34)n2)cc1	-
Clc1ccc(OCc2nc(-c3ccncc3)no2)c(Br)c1	-
Cc1ccc(-c2ccc(/C=N/c3ncn[nH]3)o2)cc1Cl	-
CCOC(=O)Cc1csc(SCc2nc3ccccc3c(=O)[nH]2)n1	-
Clc1ncn(C23CC4CC(CC(C4)C2)C3)n1	-
SMILES	RORa inhibitor
COc1ccc(-n2ncc3c(N(C)C4CCCCC4)ncnc32)cc1	76
CCOC(=O)c1ccc(NC(=O)c2cc(S(=O)(=O)N3CCOCC3)ccc2O)cc1	-
O=c1cc(N2CCN(c3cccc(Cl)c3)CC2)[nH]c(=O)n1C1CCCCC1	65
CCOC(=O)NCCc1c(C)nc2c(c(C)nn2C(C)(C)C)c1C	-
O=S1(=O)Nc2c(ccc3cccnc23)-c2ccccc21	74
O=C(C1CCCN(S(=O)(=O)c2cccs2)C1)N1CCN(C2CCCCC2)CC1 (configuration not stated)	-
Cc1cccn2c(=O)c3cc(C(=O)N4CCN(c5ccccc5)CC4)n(C)c3nc12	-
COC(=O)CN(c1ccc(C)c(Cl)c1)S(C)(=O)=O	-
